HTR1E agonist – activates the human 5-HT1E serotonin receptor. CHO 5-HT1E Ga15 NFAT-bla reporter, FRET; 0% DMSO wells, 100% control agonist wells. activation, % at 6 µM. 65,000 tested, 0.69% active. AID 574;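 active = activation above a set limit, the screen-wide mean activation plus 3 SD, cut at about 8.5% in these data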
HTR1A agonist – 5-HT1a (human) receptor agonism | 65,000 tested, 0.56% active | CHO 5-HT1a Ga15 NFAT-bla reporter, FRET ratio; 0% basal, 100% maximal reference agonist | AID 567 | activation, % at 10 µM | P08908;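 active = activation above the screen-wide mean activation plus 3 SD, cut at about 19% in these data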
Target sequence (P08908 whole entry, looked up): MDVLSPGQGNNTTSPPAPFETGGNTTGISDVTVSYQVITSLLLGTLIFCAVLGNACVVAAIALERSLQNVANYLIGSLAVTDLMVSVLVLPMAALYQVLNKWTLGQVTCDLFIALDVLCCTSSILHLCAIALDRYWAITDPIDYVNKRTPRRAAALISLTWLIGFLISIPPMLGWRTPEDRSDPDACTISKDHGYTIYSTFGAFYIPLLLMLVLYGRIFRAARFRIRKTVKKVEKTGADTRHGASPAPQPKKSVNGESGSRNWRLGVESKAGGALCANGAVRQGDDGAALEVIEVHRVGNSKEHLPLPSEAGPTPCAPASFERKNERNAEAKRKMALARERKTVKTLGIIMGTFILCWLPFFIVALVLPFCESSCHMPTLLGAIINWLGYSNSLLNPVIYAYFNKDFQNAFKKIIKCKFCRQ
HTR1E antagonist – blocks the human 5-HT1E serotonin receptor. 65,000 tested, 0.99% active. inhibition, % at 6 µM. CHO 5-HT1E Ga15 NFAT-bla reporter, FRET, antagonist;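 active = inhibition above a set limit, the mean inhibition across every tested compound plus 3 SD, cut at about 29% in these data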;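 note: signal is the 460 over 535 nm emission ratio of beta-lactamase substrate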
HEK293 NFkB inh – inhibitors of the PMA/ionomycin-induced NF-kB reporter in HEK293 cells; 62,000 tested, 0.21% active; HEK-293 NF-kB luciferase reporter, luminescence; inhibition, % at 3 µM;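 active = inhibition above the mean of all tested compounds plus 3 SD, cut at about 40% in these data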
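Timing: 1 h pretreatment, 16 h stimulation, 37 °C; system: HEK-293 cells with stable firefly luciferase reporter driven by four HIV NF-kB elements; doses: 3 µM once, 0.30% DMSO; measured by: luciferase luminescence; control set: DMSO and 10 µM reference inhibitor; repeats: single test; reagent: PMA plus ionomycin mix as NF-kB-activating stimulus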
5-HT1A blocker – antagonists of human 5-HT1a serotonin receptor. P08908. inhibition, % at 10 µM. CHO 5-HT1a Ga15 NFAT-bla reporter, antagonist mode. AID 612. 62,000 tested, 0.68% active;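 active = inhibition above the mean of all tested compounds plus 3 SD, cut at about 43% in these data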;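 note: receptor stimulated by 5-CT agonist at 100 nM near EC80; beta-lactamase reporter measured by ratiometric fluorescence of a cleavable substrate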
Numbers stand for hits; – = inactive. In the library only some 2.6% were active in any assay of this set; here they are far more common.

SMILES | HTR1E agonist | HTR1A agonist | HTR1E antagonist | HEK293 NFkB inh | 5-HT1A blocker
Cc1cc(C)nc(N2CCC(C(=O)N3CCN(c4cc(Cl)ccc4C)CC3)CC2)n1 | – | – | – | – | –
O=C(CSc1nccn1-c1ccccc1)Nc1ccc2c(c1)OCO2 | – | – | – | – | –
CC(C)c1ccc(OCC(O)CN2CCN(c3ccccc3)CC2)cc1 (configuration not stated) | – | – | – | – | –
CCc1nnc(NC(=O)CSc2nnc(COc3ccccc3C)o2)s1 | 8.9 | – | – | – | –
Cc1ccc(-c2nc(C3CCN(S(C)(=O)=O)CC3)no2)cc1 | – | – | – | – | –
Cc1onc(-c2ccccc2Cl)c1C(=O)N1CCN(c2ccccc2)CC1 | – | – | – | – | –
